# Source: PubChem BioAssay
# KCNQ1 block: inhibitors of human KCNQ1 channel, primary screen, cell-based, thallium flux, high-throughput; Potassium voltage-gated channel subfamily KQT member 1 (Homo sapiens), P51787; CHO-K1 KCNQ1, FluxOR thallium flux fluorescence; stronger effect = higher value; B-score at 10 µM; 1.3% of 310,000 active;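 active = compounds whose thallium flux B-score, printed positive for inhibition, exceeds three library SD while starting fluorescence stays within three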;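 note: channel opened by potassium depolarization with thallium stimulus after 20 min compound exposure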
# Target sequence (P51787 whole entry, looked up): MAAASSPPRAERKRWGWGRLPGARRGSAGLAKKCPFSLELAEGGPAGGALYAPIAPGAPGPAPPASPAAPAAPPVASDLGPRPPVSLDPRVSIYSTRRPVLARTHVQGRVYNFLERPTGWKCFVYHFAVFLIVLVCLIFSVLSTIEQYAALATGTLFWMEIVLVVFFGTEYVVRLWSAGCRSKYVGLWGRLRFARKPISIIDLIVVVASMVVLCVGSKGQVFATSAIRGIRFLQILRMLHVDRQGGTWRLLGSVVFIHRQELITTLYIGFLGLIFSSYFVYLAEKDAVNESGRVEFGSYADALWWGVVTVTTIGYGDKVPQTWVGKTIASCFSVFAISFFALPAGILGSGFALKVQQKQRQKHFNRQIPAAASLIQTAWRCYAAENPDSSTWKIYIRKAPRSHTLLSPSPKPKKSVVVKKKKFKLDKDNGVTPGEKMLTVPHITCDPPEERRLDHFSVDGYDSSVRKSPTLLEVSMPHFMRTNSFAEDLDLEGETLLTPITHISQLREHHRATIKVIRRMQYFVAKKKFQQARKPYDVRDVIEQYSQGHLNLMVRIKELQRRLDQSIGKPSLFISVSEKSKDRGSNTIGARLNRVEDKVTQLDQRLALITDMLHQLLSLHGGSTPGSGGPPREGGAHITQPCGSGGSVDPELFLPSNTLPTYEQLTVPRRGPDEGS
# KCNK3 inh: human KCNK3 channel inhibitors, primary screen, CHO cells, FluxOR thallium flux, B-score. Potassium channel subfamily K member 3 (Homo sapiens), O14649. FluxOR fluorescence; stronger effect = lower value. B-score at 10 µM. 0.84% of 340,000 active;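 active = B-score under library mean minus 4 SD, starting fluorescence ratio at most library mean plus 5 SD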;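 note: more negative B-score means stronger inhibition of thallium flux through KCNK3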
# hERG rescue: hERG rescue from dofetilide block, primary screen, cell-based, CHO-hERG, FluxOR thallium flux, dofetilide IC70 | Voltage-gated inwardly rectifying potassium channel KCNH2 (Homo sapiens), Q12809 | 0.51% of 310,000 active | activation (rescue from dofetilide block), less the hit threshold, % at 10 µM | AID 1511, 2009 | dofetilide IC70 present;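 active = activation above the mean of controls blocked by dofetilide plus 5 SD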;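 note: thallium influx through hERG after potassium depolarization seen as dye fluorescence rise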
# KCNK9 inh: KCNK9 potassium channel inhibitors, primary screen, HEK293 cells, thallium flux; Potassium channel subfamily K member 9 (Homo sapiens), Q9NPC2; B-score at 10 µM; FluxOR thallium flux fluorescence; stronger effect = lower value; 1.2% of 310,000 active;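 active = ratio B-score over 3 SD below the library mean, with starting fluorescence within 5 SD of its mean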;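 note: negative B-score means less thallium flux so channel inhibition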
# Kir21 block: inhibitors of mouse Kir2.1 inward-rectifier potassium channel; HEK293-Kir2.1, FluxOR thallium flux fluorescence; stronger effect = lower value; B-score at 10 µM; AID 1672, 2009; 0.85% of 310,000 active; Inward rectifier potassium channel 2 (Mus musculus), P35561;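 active = fluorescence ratio B-score at or below minus 3 SD of library scores, with starting-brightness B-score within 2 SD, cut at about -4.2 in these data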;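 note: channel flux triggered by added potassium and thallium sulfate stimulus; B-score of peak minus minimum fluorescence over baseline after thallium stimulus; more negative B-score means stronger Kir2.1 block with less thallium influx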
# KCNQ1 act: potentiators or activators of KCNQ1 channel, primary screen, cell-based, thallium flux, high-throughput; 0.35% of 310,000 active; CHO-K1 KCNQ1, thallium flux FluxOR fluorescence; stronger effect = higher value; B-score at 10 µM; Potassium voltage-gated channel subfamily KQT member 1 (Homo sapiens), P51787;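 active = fluorescence ratio B-score, a plate-corrected score, at least three library SD, with initial intensity B-score within 5 SD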
#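 Assay system: stable KCNQ1 CHO-K1 line; medium: assay buffer, equal DMSO in all wells; timing: 90 min dye loading and 20 min compound exposure, both at room temperature; technique: kinetic FluxOR thallium fluorescence, 10-s 1-Hz baseline, 110-s post-stimulus read; read-out basis: B score of baseline-normalized fluorescence ratio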
# KCNQ1 inh valid: KCNQ1 potassium channel inhibitors, confirmation, cell-based, Tl flux, duplicate. KCNQ1 cell line, FluxOR thallium flux fluorescence. 93% of 1,600 active. inhibition, % at 10 µM. shares compounds with KCNQ1 block. AID 588353, 2011;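 active = primary screen active, with duplicate mean exceeding buffer control mean plus 3 SD of buffer wells, cut at about 28% in these data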;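 note: 0% = buffer control ratio and 100% = XE991 inhibitor control ratio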
# CHO Tl flux: thallium flux effects in parental CHO cells, counter-screen for KCNQ1 inhibitor project, cell-based, Tl flux. 21% of 1,600 active. AID 588366, 2011. fluorescence ratio (Tl flux) at 10 µM. shares compounds with KCNQ1 block. parental CHO-K1, FluxOR thallium flux fluorescence ratio; stronger effect = lower value; zero means no signal rise above baseline;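 active = mean of duplicate thallium-flux fluorescence ratios in parental host cells more than 5 SD below the buffer control mean, cut at about 0.38 in these data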;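 note: ratio is peak minus minimum fluorescence divided by baseline fluorescence; actives read low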
# KCNQ1 APC inh: KCNQ1 channel inhibitors, confirmation, orthogonal assay, cell-based, automated electrophysiology; shares compounds with KCNQ1 block; KCNQ1-CHO cells, automated patch clamp current; calls only at 10 µM; 20% of 490 active; AID 624120, 2012;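 active = KCNQ1 current drop exceeding 3 SD of negative control wells, seen in both duplicate runs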;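 note: steady state current during a 2 s step from -80 to +40 mV; negative values mean current inhibition and positive values mean potentiation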
# KCNQ2 inh: KCNQ2 channel inhibition, selectivity assay for KCNQ1 inhibitor project, cell-based. 71% of 1,600 active. shares compounds with KCNQ1 block. KCNQ2 cells, FluxOR thallium flux fluorescence. inhibition, % at 10 µM;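 active = mean percent inhibition of the KCNQ2 thallium signal more than 5 SD above the buffer-only control wells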;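 note: KCNQ2 expressed in CHO cells; 0% = buffer control wells and 100% = XE-991 inhibitor control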
# KCNQ1 KCNE1 spec: KCNQ1/KCNE1 channel inhibition, selectivity assay for KCNQ1 inhibitor project, CHO-K1 cells, thallium flux, FluxOR | 77% of 1,600 active | FluxOR thallium flux fluorescence | shares compounds with KCNQ1 block | AID 652147, 2013 | inhibition, % at 10 µM;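 active = mean percent inhibition of duplicate wells above the buffer-only control mean plus 3 SD of those controls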;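 note: 0% = buffer only wells and 100% = XE-991 inhibitor control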
# An asterisk follows results filed as active; i = inactive; x = no result given; + = active, no number. The list is not random: actives were taken first. Their share in the collection is about 3.7%.
SMILES,KCNQ1 block,KCNK3 inh,hERG rescue,KCNK9 inh,Kir21 block,KCNQ1 act,KCNQ1 inh valid,CHO Tl flux,KCNQ2 inh,KCNQ1 KCNE1 spec,others
S=C(NCc1ccncc1)Nc1ccc(Cl)c(Cl)c1,6*,i,-13,i,0.15,i,33*,0.58,i,i,
Fc1cccc(Cl)c1CNc1ccc(N2CCCC2)cc1,6*,i,-18,i,0.58,i,0,0.44,72%*,40%*,
CCc1cc(Br)ccc1NC(=S)NCCc1ccccc1,6*,i,-9,i,-7.9*,i,65*,0.51,59%*,70%*,
Cc1ccc(CNC(=O)N2CCN(c3ccc(C)cc3)CC2)cc1,i,i,-8,i,0.01,i,x,x,x,x,
CSc1ncccc1C(=O)Nc1ccc2c(c1)OCCO2,x,i,x,x,x,x,x,x,x,x,
Cc1cccc2c1Sc1ccc(Cl)cc1CC2N1CCNCC1 (stereo not given),9*,-12*,-21,i,-4.2,i,123*,0.3*,116%*,166%*,
N#Cc1ccc(NC(=S)Nc2ccccc2)cc1,7*,i,-8,i,-0.08,i,0,0.61,i,56%*,
O=C(Nc1ccccc1)C1C(c2ccccc2)C1(Cl)Cl (stereo not given),14*,i,-11,i,0.16,i,102*,0.43,101%*,136%*,KCNQ1 APC inh=+
CC1CCc2c(sc3nc(C(C)(C)C)nc(N4CCN(C(=O)CCl)CC4)c23)C1 (stereo not given),11*,i,-5,i,-1.1,i,110*,0.41,128%*,156%*,KCNQ1 APC inh=i
CC(Oc1cccc(Cl)c1)C(=O)Nc1cc(S(=O)(=O)N2CCCCC2)ccc1N1CCOCC1 (stereo not given),9*,i,-13,i,2.1,i,69*,0.39,94%*,95%*,
O=C(Nc1ccccc1F)Nc1cccc2ccc(O)cc12,9*,i,-10,i,2.3,i,80*,0.54,64%*,i,
Cc1ccccc1-c1nnc(SCC(=O)NC2CCCCC2)o1,i,i,-4,i,0.09,i,x,x,x,x,
Fc1ccc(CNC(=S)Nc2ccc(OC(F)F)cc2)cc1,7*,i,-8,i,-0.15,i,56*,0.5,i,40%*,
CCCCn1c(NCc2ccccc2O)nc2ccccc21,i,i,-11,i,1.7,i,x,x,x,x,
Cc1nnsc1SCCNC(=O)Nc1ccc(Cl)cc1,7*,i,-10,i,0.34,i,67*,0.52,i,36%*,
BrC(=C\c1ccccc1)/C=N/N1CCN(Cc2ccccc2)CC1,i,i,-7,i,-0.19,i,x,x,x,x,
Cc1ccc(OCCN2CCN(c3ncnc4sc(C)c(C)c34)CC2)cc1,11*,-11*,-19,i,-2.8,i,126*,0.37*,140%*,108%*,
COc1ccc(-c2csc3ncn(-c4ccccc4OC)c(=O)c23)cc1OC,i,i,-2,i,-2.4,i,x,x,x,x,
COc1ccc(NC(C)C(=O)Nc2ccc(C(C)(C)C)cc2)cc1Cl (stereo not given),7*,i,-4,i,-0.02,i,146*,0.39,92%*,167%*,KCNQ1 APC inh=i
COC(=O)Cn1cnc2c1c(=O)n(C)c(=O)n2C,i,i,-4,i,-0.74,i,x,x,x,x,
O=C(Nc1ccc(OC(F)(F)F)cc1)Oc1ccccc1N1CCOCC1,6*,i,-8,i,-0.37,i,50*,0.5,70%*,39%*,
O=C(Nc1ccccc1N1CCOCC1)c1ccc([N+](=O)[O-])s1,x,i,x,x,x,x,x,x,x,x,
Cc1nn(-c2cc(N3CCCCCC3)ccc2[N+](=O)[O-])c(=O)c2ccccc12,i,i,-5,i,1.5,i,x,x,x,x,
CCC(C)c1ccc(NC(=S)NCc2ccccc2OC)cc1 (stereo not given),9*,i,-23,i,2.4,i,62*,0.52,69%*,66%*,
Cc1nc(CCNC(=O)C2CCC(=O)N(Cc3cccc(F)c3)C2)sc1C (stereo not given),i,i,-4,i,-0.89,i,x,x,x,x,
SMILES,KCNQ1 block,KCNK3 inh,hERG rescue,KCNK9 inh,Kir21 block,KCNQ1 act,KCNQ1 inh valid,CHO Tl flux,KCNQ2 inh,KCNQ1 KCNE1 spec,others
Cc1c(C)n(C(=O)CSc2nc3ccccc3[nH]2)c2ccccc12,7*,i,1,i,0.14,i,139*,0.39,124%*,190%*,KCNQ1 APC inh=i
CCN(CC)C(C(=O)NC1CCCCC1)c1ccc(C)cc1 (stereo not given),7*,i,-11,i,1.1,i,75*,0.45,65%*,110%*,
Cc1ccc(NC(=S)N(CCCN2CCCC2)Cc2cccn2Cc2ccc(Cl)cc2)cc1C,i,i,-16,i,-0.84,i,x,x,x,x,
COc1cccc(NC(=S)N(CCCN2CCOCC2)C(C)c2cc3cccc(OC)c3o2)c1 (stereo not given),i,i,-9,i,1.4,i,x,x,x,x,
CCCCCCCCNc1ncnc2ccccc12,9*,i,-36,i,-8*,i,125*,0.37*,76%*,118%*,
Cc1ccccc1Nc1cc(C)c2c(O)cccc2n1,7*,i,-22,i,-7.2*,i,31*,0.53,71%*,i,
